Data taken from PMC8258284 (Infection & Chemotherapy, 2021).
Several values for one entry are separate records, joined by “and”; a condition that tells them apart may be missing. Identical values can stand only once. Entries after “also recorded” stand apart in the source; their conditions may differ. Counter-ions that a name gives are not always drawn. Marks after values point to notes of the source that are not given here.

Assays:
cutaneous leishmaniasis = conditions: different CL topical formulations alone or combined; cited from earlier work
[1] = system: Intracellular amastigotes of L. (V.) braziliensis; experiment: Intracellular amastigote inhibition in transformed THP-1 cells; type: cell-based, Leishmania (Viannia) braziliensis
In short: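 PMA-differentiated (72 h) THP-1 cells infected with latent-phase L. (V.) braziliensis MHOM/BR/75/M2903 promastigotes, 8 × 10^5 cells/mL. Exposed 24 h to NE serial dilutions (1:2–1:1,000), vehicle, ClAlPc (0.04–20 µM) or PM (244.0–121,827.0 µM) solutions. Then 400–700 nm light, 32°C, 32 min, 5 J/cm2, or kept non-irradiated, followed by 24 h dark. Giemsa counts of infected/uninfected cells give % inhibition versus untreated controls. PI = % inhibition at 0 J/cm2 / % at 5 J/cm2.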

THP-1 cell = THP-1 cell toxicity; type: cell-based, Human
In short: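 Non-infected THP-1 cells were PMA-transformed (72 h) and seeded at 8 × 10^5 cells/mL. Treated 24 h with NE serial dilutions (1:2–1:1,000), vehicle, or ClAlPc/PM solutions. Irradiated at 37°C with 400–700 nm light, 32 min, 5 J/cm2, or left non-irradiated, then incubated 24 h in the dark. Viability read by MTT; % toxicity calculated relative to untreated controls.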

[2] = type: in vivo, BALB/c mice; conditions: range over organs after topical NE treatment; listed as PM
In short: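 Healthy female BALB/c mice, 7–9 weeks (N = 3/group), received 50 μL NE topically at the tail base every three days for 15 days. ClAlPc groups were irradiated (672 ± 40 nm, 7 min, 20 J/cm2) 30 min post-application. Six days after treatment, liver, spleen, kidney and treated skin (20–25 mg) were macerated, sonicated and centrifuged 10 min at 10,000 rpm. Supernatants were taken up in Trizma buffer pH 7.8, and PM was measured by C18 HPLC after 1-fluoro-2,4-dinitrobenzene derivatization.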

[3] = system: Promastigotes of L. (V.) braziliensis (MHOM/BR/75/M2903); experiment: Promastigote inhibition; type: cell-based, Leishmania (Viannia) braziliensis
[4] = Ex vivo skin permeation and retention test; type: in vitro ADME, mice
[5] = dilution 100 (0.4 µM ClAlPc), PDT + (5 J/cm^2)
[6] = dilution 1,000, PDT + (5 J/cm^2)

Compound | % of inhibition (mean ± SD), Intracellular amastigotes ([1]; dilution 50, PDT + (5 J/cm^2)) [%] | % of inhibition (mean ± SD), Intracellular amastigotes ([1]; dilution 50, PDT −) [%] | % of inhibition (mean ± SD), Intracellular amastigotes [1, 5] [%] | % of inhibition (mean ± SD), Intracellular amastigotes ([1]; dilution 100, PDT −) [%] | % of inhibition (mean ± SD), Intracellular amastigotes ([1]; dilution 300, PDT + (5 J/cm^2)) | % of inhibition (mean ± SD), Intracellular amastigotes ([1]; dilution 300, PDT −) [%] | % of inhibition (mean ± SD), Intracellular amastigotes ([1]; dilution 500, PDT + (5 J/cm^2)) | % of inhibition (mean ± SD), Intracellular amastigotes ([1]; dilution 500, PDT −) [%] | % of inhibition (mean ± SD), THP-1 cell (THP-1 cell; dilution 2, PDT + (5 J/cm^2)) [%] | % of inhibition (mean ± SD), THP-1 cell (THP-1 cell; dilution 2, PDT −) [%] | % of inhibition (mean ± SD), THP-1 cell (THP-1 cell; dilution 10, PDT + (5 J/cm^2)) [%] | % of inhibition (mean ± SD), THP-1 cell (THP-1 cell; dilution 10, PDT −) [%] | % of inhibition (mean ± SD), THP-1 cell (THP-1 cell; dilution 100, PDT + (5 J/cm^2)) [%] | % of inhibition (mean ± SD), THP-1 cell (THP-1 cell; dilution 100, PDT −) | % of inhibition (mean ± SD), THP-1 cell (THP-1 cell; [6]) [%] | % of inhibition (mean ± SD), THP-1 cell (THP-1 cell; dilution 1,000, PDT −) [%] | % of inhibition (mean ± SD), Promastigotes ([3]; dilution 2, PDT + (5 J/cm^2)) [%] | % of inhibition (mean ± SD), Promastigotes ([3]; dilution 2, PDT −) [%] | % of inhibition (mean ± SD), Promastigotes ([3]; dilution 10, PDT + (5 J/cm^2)) [%] | % of inhibition (mean ± SD), Promastigotes ([3]; dilution 10, PDT −) [%] | other results
NC[C@@H]1O[C@H](O[C@H]2[C@@H](O)[C@H](O[C@@H]3[C@@H](O)[C@H](N)C[C@H](N)[C@H]3O[C@H]3O[C@H](CO)[C@@H](O)[C@H](O)[C@H]3N)O[C@@H]2CO)[C@H](N)[C@@H](O)[C@@H]1O [PM (s), paromomycin sulfate] | 54.1 ± 2.6 | 60.6 ± 2.4 | 46.6 ± 2.8 | 48.5 ± 5.8 | 30.3 ± 2.8% | 27.3 ± 8.1 | 0% | 2.3 ± 1.1 | 78.7 ± 5.3 | 79.2 ± 3.0 | 34.3 ± 5.2 | 33.1 ± 3.5 | 18.6 ± 5.1 | 17.9 ± 8.0^a % | 0.7 ± 1.0 | 0.3 ± 0.6 | 78.7 ± 5.9 | 78.5 ± 3.3 | 98.5 ± 1.4 | 98.4 ± 1.6 | Healing rates (clinical efficacy) (cutaneous leishmaniasis): 53.3 to 90.0%; Concentrations of PM detected in organs [2]: 27.3 - 292.5 μM/25 mg and 27.26 - 292.49 μM/25 mg; % of inhibition (mean ± SD), Promastigotes [3, 5]: 99.9 ± 0.0%; % of inhibition (mean ± SD), Promastigotes ([3]; dilution 100, PDT −): 99.9 ± 0.0%; % of inhibition (mean ± SD), Promastigotes [3, 6]: 100%; % of inhibition (mean ± SD), Promastigotes ([3]; dilution 1,000, PDT −): 100%
chloroaluminium phthalocyanine [ClAlPc (s)] | 93.4 ± 2.8 | 2.8 ± 0.3 | 65.8 ± 4.7 | 0.5 ± 0.8 | 21.8 ± 7.0^a % | 0.4 ± 0.0 | 6.9 ± 2.1^a % | 0 | 97.8 ± 0.6 | 4.5 ± 1.7 | 97.6 ± 0.5 | 0 | 49.1 ± 4.8 | 0% | 13.8 ± 4.1 | 0 | 100 | 0.3 ± 0.7 | 100 | 1.0 ± 1.0 | ClAlPc retained in the epidermis/dermis ([4]; after 24 h): 26.27 μM/cm^2; ClAlPc retained by the stratum corneum ([4]; after 24 h, tape stripping): 143.97 μM/cm^2; ClAlPc skin permeation (receptor compartment) ([4]; any time point up to 24 h): No skin ClAlPc permeation was observed; also recorded: did not permeate through the skin; % of inhibition (mean ± SD), Promastigotes ([3]; dilution 100, PDT −): 0%; % of inhibition (mean ± SD), Promastigotes [3, 6]: 0%; % of inhibition (mean ± SD), Promastigotes ([3]; dilution 1,000, PDT −): 0%
